In ChEMBL document CHEMBL4513216, “Probing the Open Global Health Chemical Diversity Library for Multistage-Active Starting Points for Next-Generation Antimalarials” (ACS Infect Dis, 2020) one finds cytotoxicity data, which are given here for 40 compounds.

A short description of the data set: Toxicity liver stage against HepG2, at 10uM. The settings on record: human, HepG2-A16-CD81EGFP cells; read-out: INHIBITION
Format: cell-based. Further details: test concentration 10 uM, cell line HepG2-A16-CD81EGFP. In short, it runs like this: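 Uninfected HepG2-A16-CD81EGFP cells, 3 × 10^3 per well, 1536-well, plated on prespotted compound at 10 μM final, parasite-free screening media added to match infected plates; puromycin 10 μM positive, DMSO 0.5% negative; run in parallel with 48 h PbLuc assay at 37 °C, 5% CO2; viability by CellTiter-Glo luminescence, normalized to controls.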
With `Cc1nccc([C@@H]2C[C@@H]3CCN(S(C)(=O)=O)C[C@H]3O2)n1`, the cytotoxicity at 10 µM is -11.3%.

In the case of `Cc1nn(C)c(C)c1-c1nccnc1CC1CCNCC1`, the cytotoxicity at 10 µM was -2.38%. Under `COc1cccc(CC(=O)NC(C)c2nc3cccnc3n2C(C)C)c1` (stereo not given) stands -22.6%; under `O=C(O)CN1CCOCC(Cc2ccc(Cl)cc2)C1` (stereo not given), -25.7%; under `O=C1NCC2(CCCN(Cc3cccnc3)C2)Oc2ccccc21` (stereo not given), -24.1%.

As to `COCc1c(Cl)cccc1NC(=O)CNC(=O)C(C)(C)C`, the cytotoxicity at 10 µM was -5.73%.

For `CN1CCOC(CNCC(=O)NCCCc2ccccc2)C1` (stereo not given), the cytotoxicity at 10 µM is -3.23%. Turning to `CC(c1ncc(C(C)(C)C)o1)N1CCN(c2ccncc2)CC1` (stereo not given), the cytotoxicity at 10 µM came out at 18.5%. Under `COc1cc(C2(C(=O)N3CCN(CC(C)O)CC3)CC2)ccc1C` (stereo not given) stands -2.43%; under `O=C(CS(=O)(=O)c1ccccn1)NC1CCCc2ccccc21` (stereo not given), -4.04%; under `NS(=O)(=O)c1ccc(CNC(=O)c2ccc(Cl)cc2F)cc1`, -1.59%. For `CN(Cc1nccn1CC(F)(F)F)C(=O)c1ccc(F)c(F)c1` the value was -0.394%; for `CCC(=O)Nc1cccc(OCC(=O)N2C[C@H]3CC[C@H]2C3)c1`, -2.18%. For `O=C(C1CNCCN1C(=O)CCOc1ccccc1)N1CCOCC1` (stereo not given) the value was 0.311%; for `CC(C)n1cnnc1CN(C)C(=O)CCn1cnc2ccccc2c1=O`, 6.4%. On to `CCn1cc(CN2CCN(Cc3cc(C)cc(C)c3)C(=O)C2)cc1C#N`, for which the cytotoxicity at 10 µM was determined as 1.72%.

Take `CCn1c(C2CCCN(Cc3cc(C)cc(C)c3)C2)nn(C)c1=O` (stereo not given): the cytotoxicity at 10 µM was -3.12%.

As to `CCc1cc(N2CCS(=O)(=O)CC2)n2nc(C)c(C)c2n1`, the cytotoxicity at 10 µM is -4.02%. Consider `CCOC(=O)CNC(=O)N1CCOC(Cc2ccc(OC)cc2)C1` (stereo not given), for which the cytotoxicity at 10 µM is -7.99%. On to `O=C(NCC(F)(F)C(F)F)c1cccnc1`, for which the cytotoxicity at 10 µM was determined as 15.4%.

As to `COC(=O)CCCC(=O)N(C)CC1Cc2ccccc2CN1C` (stereo not given), the cytotoxicity at 10 µM is -12.4%.

In the case of `Cc1cccc(C(C(=O)NC(C)(C)CN2CCOCC2)N(C)C)c1` (stereo not given), the cytotoxicity at 10 µM was -2.21%. For `OC1(CNc2ccc(-c3nc(C4CC4)no3)cn2)CCCCC1` the value was 7.72%. For `O=S(=O)(NCCc1nc(-c2cccnc2)n[nH]1)NCc1ccccc1` the value was 7.02%. For `Cc1cc(C)nc(N2C[C@H]3OC(=O)N(CCc4cccc(Cl)c4)[C@H]3C2)n1` the value was 6.72%. `Cc1ccc(CCNC(=O)Cn2nc(C)n(Cc3ccccc3)c2=O)s1`: the cytotoxicity at 10 µM is -3.66%. With `COc1cc(CCC(=O)NC(C)(C)C)ccc1OCC(F)(F)F`, the cytotoxicity at 10 µM is -8.76%. Under `NC(=O)NCC1CCCCN1C(=O)c1cccc(Cl)c1` (stereo not given) stands -7.6%; under `Cc1noc2ncc(C(=O)NCC3CCCO3)cc12` (stereo not given), -10.2%. Under `Cc1nn(C)c(N(C)C)c1CNC1CCOc2c(Cl)cccc21` (stereo not given) stands -5.36%. Under `Cc1nc(-c2ccco2)ccc1C(=O)N1CCn2c(C)nnc2C1` stands -5.83%; under `O=C(CN1CCC(c2ccnn2CCO)CC1)NCC1CCCCC1`, -0.463%. Turning to `Cc1cc(CN2CCN(CC(O)c3cccc(F)c3)CC2)no1` (stereo not given), the cytotoxicity at 10 µM is -12.2%.

As for `Cc1nc(C)n(CC2CCCN2Cc2cn3ccccc3n2)n1` (stereo not given), the cytotoxicity at 10 µM was -3.05%. For `CN(CC(=O)Nc1ccc(Br)cn1)C(=O)C(C)(C)C` the value was -11.9%. For `CSC(C)C(=O)N(C)CC(=O)Nc1ccc(Br)cn1` (stereo not given) the value was -7.18%. Under `CC(C)c1nc(C2CCCN2CC(=O)Nc2cccnc2)no1` (stereo not given) stands -10.1%. As to `NC(=O)CC1CCN(C(=O)NCCc2ccc(Cl)s2)CC1`, the cytotoxicity at 10 µM was -8.03%. For `Cc1cc(NC(=O)NCc2ccccc2OC(F)F)n(C)n1` the value was 2.29%. Under `Cc1cc(C(=O)N2CCc3nc(C4CCCCN4)ncc3C2)cs1` (stereo not given) stands -22.4%.
